Data taken from PMC12373759 (Communications Medicine, 2025).
Values joined by “and” are separate entries in the source; they are usually repeats but may differ in a detail not shown here. Equal values may be shown once. Bridge positions count the residues as written; N and C are the ends. Square brackets hold non-standard residues; d marks the D form. Peptide text beside a SMILES is read from it. * marks the point of attachment. DOTA = O=C(O)CN1CCN(CC(=O)O)CCN(CC(=O)*)CCN(CC(=O)O)CC1; Thr(ol) = C[C@@H](O)[C@H](N)CO

Columns and labels:
corticotropinomas = conditions: PET/CT; cited from earlier work
[1] = Shelf-life / stability in normal saline; format: physicochemical
Outline: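 Shelf-life: radiotracer kept in normal saline at room temperature and examined for up to 4 h.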

Endotoxin test = conditions: V = 2 mL, dilution factor 10; limit <175 EU/V
Outline: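 Chromogenic endotoxin assay per USP 85 on the in-house-prepared radiotracer. Results and the acceptance limit are expressed as endotoxin units per injection volume (EU/V).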

[2] = target: T1, recombinant human V1b receptor (Homo sapiens, UniProt P47901); experiment: In-vitro receptor binding assay
T1 sequence (P47901 1-424): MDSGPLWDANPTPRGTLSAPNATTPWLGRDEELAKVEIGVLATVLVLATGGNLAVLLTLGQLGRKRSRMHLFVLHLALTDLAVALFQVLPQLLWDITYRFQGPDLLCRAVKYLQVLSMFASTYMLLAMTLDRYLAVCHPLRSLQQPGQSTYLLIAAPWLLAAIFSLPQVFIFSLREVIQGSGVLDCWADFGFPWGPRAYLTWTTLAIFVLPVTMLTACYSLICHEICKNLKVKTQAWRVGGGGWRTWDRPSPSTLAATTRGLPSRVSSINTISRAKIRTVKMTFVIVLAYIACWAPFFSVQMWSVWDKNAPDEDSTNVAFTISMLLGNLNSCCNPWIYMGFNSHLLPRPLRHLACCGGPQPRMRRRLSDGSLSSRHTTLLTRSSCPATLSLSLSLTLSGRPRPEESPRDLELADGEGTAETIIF

Sterility test = conditions: no visible growth or turbidity for up to 14 days
corticotropinoma = conditions: cited from earlier work
[3] = Plasma protein binding, TCA precipitation method; format: in vitro ADME; conditions: 37 °C, 10% TCA
[4] = Ex vivo biodistribution in healthy Wistar rats
Outline: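 Nine healthy male Wistar rats (16 weeks, 274 ± 13 g) each received 8 ± 1.1 MBq radiotracer IV via the penile vein. Under ketamine (40 mg/kg) plus xylazine (4 mg/kg) anaesthesia, rats were killed by cervical dislocation at 30, 60 and 120 min (n = 3 per time). Organs were weighed and gamma-counted (NaI(Tl)). %ID/g used injected counts corrected for injection-site and syringe residues. Blood pool was taken as 7% of body weight. Mean ± SD.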

[5] = Stability in human serum at 37 °C; format: in vitro ADME
[6] = cited from earlier work

## OC[C@H]1OC(O)[C@H]([18F])[C@@H](O)[C@@H]1O (some centres unmarked) [[^18F]FDG]
corticotropinomas
  sensitivity for corticotropinomas: 40%

## C[C@@H](O)[C@@H](CO)NC(=O)[C@@H](CCCNC(=N)N)NC(=O)[C@@H]1CCCN1C(=O)[C@@H]1CSSC[C@H](NC(=O)[C@H](Cc2ccccc2)NC(=O)CN2CCN(CC(=O)O)CCN(CC(=O)O)CCN(CC(=O)O)CC2)C(=O)N[C@@H](Cc2ccc(O)cc2)C(=O)N[C@@H](Cc2ccccc2)C(=O)N[C@@H](CCC(N)=O)C(=O)N[C@@H](CC(N)=O)C(=O)N1 [[^68Ga]Ga-DOTA-mDesmo, metal not drawn] ({DOTA}-FCYFQNCP[dR][Thr(ol)]; disulfide 2-7)
[1]; PBS, 37 °C
  stability (single radio peak at Rf 0.0): up to 4 h
[1]; normal saline, room temperature
  shelf-life (single radio peak at Rf 0.0): up to 4 h
Endotoxin test
  endotoxin value: 8.6 ± 1.2 EU/V
[2]; V1b 15.6 nM, tracer 0.3 µM
  Binding (%) (Mean ± SD): 5.1 ± 1.3%
[2]; V1b 62.5 nM, tracer 0.3 µM
  Binding (%) (Mean ± SD): 25.7 ± 2.4%
[2]; V1b 125 nM, tracer 0.3 µM
  Binding (%) (Mean ± SD): 30.7 ± 1.9%
[2]; V1b 250 nM, tracer 0.3 µM
  Binding (%) (Mean ± SD): 44 ± 2.2%
[2]; V1b 250 nM, tracer 0.3 µM + cold DOTA-mDesmo 5 µM
  Binding (%) (Mean ± SD): 38.8 ± 1.7%
[2]; V1b 250 nM, tracer 0.3 µM + cold DOTA-mDesmo 20 µM
  Binding (%) (Mean ± SD): 22% and 22.1 ± 2.1%
Sterility test
  sterility: sterile
corticotropinoma; 4 patients of ECS
  uptake in the pituitary of patients with ECS: no uptake
corticotropinoma; PET/CT, 24 patients of CD
  diagnostic accuracy: 100%
corticotropinoma; of 24 patients of CD
  patients of CD in whom the pituitary tumor was localized: 24 patients
[3]
  fraction unbound at 1 h: 0.344
[4]; 120 min, blood volume assumed 7% of body weight
  total blood pool, share of the injected activity: ~ 3%
[4]; rat, in vivo
  route of excretion: primarily excreted via the renal route
[4]; time following administration
  clearance from muscles, lungs, adrenals, liver, pancreas, spleen and heart: ≤ 120 min
[5]
  stability (single radio peak at Rf 0.0): up to 4 h

## Desmopressin
[6]
  plasma half-life: ~ 55 min
